Reference: ChEMBL document CHEMBL3046809, “Plant tissue distribution and chemical inactivation of six carnation viruses” (Crop Prot, 2007)
Active and inactive are the calls of the source.

How the values were obtained:
Format in all cases: functional, organism-based
[1] = test system: Carnation Italian ringspot virus; test: Antiviral activity against Carnation Italian ringspot virus infected as compound-treated sap in Saponaria vaccaria at 5% incubated for 60 secs prior to inoculation measured after 6 weeks in green house conditions by non-isotopic molecular hybridisation assay
Method in brief: (§1)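 Infected leaves ground in 30 mM phosphate buffer pH 7.0 with 0.5% PVP (1 g/5 ml) and clarified. Sap mixed 1:1 with chemical solution for 60 s; listed concentrations are final, after extract dilution. Buffer-only sap served as control. Treated sap rub-inoculated with carborundum onto three S. vaccaria cv. 'Pink Beauty' plants. Plants held in a greenhouse up to 6 weeks; infection scored by non-isotopic hybridisation.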

[2] = test system: Carnation ringspot virus; test: Antiviral activity against Carnation ringspot virus infected compound-treated sap in Saponaria vaccaria at 5% incubated for 60 secs prior to inoculation measured after 6 weeks in green house conditions by non-isotopic molecular hybridisation assay; method in brief: as §1
[3] = test system: Carnation vein mottle virus; test: Antiviral activity against Carnation vein mottle virus infected compound-treated sap in Saponaria vaccaria at 5% incubated for 60 secs prior to inoculation measured after 6 weeks in green house conditions by non-isotopic molecular hybridisation assay; method in brief: as §1
[4] = test system: Carnation latent virus; test: Antiviral activity against Carnation latent virus infected compound-treated sap in Saponaria vaccaria at 5% incubated for 60 secs prior to inoculation measured after 6 weeks in green house conditions by non-isotopic molecular hybridisation assay; method in brief: as §1
[5] = test system: Carnation etched ring virus; test: Antiviral activity against Carnation etched ring virus infected compound-treated sap in Saponaria vaccaria at 5% incubated for 60 secs prior to inoculation measured after 6 weeks in green house conditions by non-isotopic molecular hybridisation assay; method in brief: as §1
[6] = test system: Carnation mottle virus; test: Antiviral activity against Carnation mottle virus infected compound-treated sap in Saponaria vaccaria at 5% incubated for 60 secs prior to inoculation measured after 6 weeks in green house conditions by non-isotopic molecular hybridisation assay; method in brief: as §1
[7] = test system: Carnation Italian ringspot virus; test: Antiviral activity against Carnation Italian ringspot virus infected as compound-treated sap in Saponaria vaccaria at 3% incubated for 60 secs prior to inoculation measured after 6 weeks in green house conditions by non-isotopic molecular hybridisation assay; method in brief: as §1
[8] = test system: Carnation Italian ringspot virus; test: Antiviral activity against Carnation Italian ringspot virus infected compound-treated sap in Saponaria vaccaria at 7% incubated for 60 secs prior to inoculation measured after 6 weeks in green house conditions by non-isotopic molecular hybridisation assay; method in brief: as §1
[9] = test system: Carnation ringspot virus; test: Antiviral activity against Carnation ringspot virus infected compound-treated sap in Saponaria vaccaria at 7% incubated for 60 secs prior to inoculation measured after 6 weeks in green house conditions by non-isotopic molecular hybridisation assay; method in brief: as §1
[10] = test system: Carnation ringspot virus; test: Antiviral activity against Carnation ringspot virus infected compound-treated sap in Saponaria vaccaria at 3% incubated for 60 secs prior to inoculation measured after 6 weeks in green house conditions by non-isotopic molecular hybridisation assay; method in brief: as §1
[11] = test system: Carnation vein mottle virus; test: Antiviral activity against Carnation vein mottle virus infected compound-treated sap in Saponaria vaccaria at 7% incubated for 60 secs prior to inoculation measured after 6 weeks in green house conditions by non-isotopic molecular hybridisation assay; method in brief: as §1
[12] = test system: Carnation vein mottle virus; test: Antiviral activity against Carnation vein mottle virus infected compound-treated sap in Saponaria vaccaria at 3% incubated for 60 secs prior to inoculation measured after 6 weeks in green house conditions by non-isotopic molecular hybridisation assay; method in brief: as §1
[13] = test system: Carnation etched ring virus; test: Antiviral activity against Carnation etched ring virus infected compound-treated sap in Saponaria vaccaria at 3% incubated for 60 secs prior to inoculation measured after 6 weeks in green house conditions by non-isotopic molecular hybridisation assay; method in brief: as §1
[14] = test system: Carnation latent virus; test: Antiviral activity against Carnation latent virus infected compound-treated sap in Saponaria vaccaria at 7% incubated for 60 secs prior to inoculation measured after 6 weeks in green house conditions by non-isotopic molecular hybridisation assay; method in brief: as §1
[15] = test system: Carnation latent virus; test: Antiviral activity against Carnation latent virus infected compound-treated sap in Saponaria vaccaria at 3% incubated for 60 secs prior to inoculation measured after 6 weeks in green house conditions by non-isotopic molecular hybridisation assay; method in brief: as §1
[16] = test system: Carnation etched ring virus; test: Antiviral activity against Carnation etched ring virus infected compound-treated sap in Saponaria vaccaria at 7% incubated for 60 secs prior to inoculation measured after 6 weeks in green house conditions by non-isotopic molecular hybridisation assay; method in brief: as §1
[17] = test system: Carnation mottle virus; test: Antiviral activity against Carnation mottle virus infected compound-treated sap in Saponaria vaccaria at 7% incubated for 60 secs prior to inoculation measured after 6 weeks in green house conditions by non-isotopic molecular hybridisation assay; method in brief: as §1
[18] = test system: Carnation mottle virus; test: Antiviral activity against Carnation mottle virus infected compound-treated sap in Saponaria vaccaria at 3% incubated for 60 secs prior to inoculation measured after 6 weeks in green house conditions by non-isotopic molecular hybridisation assay; method in brief: as §1

Measured: Activity

O=P([O-])([O-])O.[Na+].[Na+]
inactive: [1] | [2] | [4] | [5] | [6]
active: [3]

OCl
inactive: [7] | [2] | [10] | [6] | [18]
active: all other assays above
